From paper PMC3079198 (Journal of the American Chemical Society, 2011)

How the values were obtained:
[1] = test system: H1299 cells with deleted p53; experiment: Caspase-Glo 3/7 assay in H1299 cells; type: cell-based, human; conditions: 20 μM, 24 h
Summary of the method: (§1)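 Human lung cancer cells, H460 (wild-type p53) and H1299 (p53 deleted), were exposed for 24 h to test compound at 20 μM. Controls were DMSO, a negative-control compound (20 μM) and a known MDM2 inhibitor as positive control (20 μM). Caspase 3/7 activity was then measured with the Caspase-Glo 3/7 assay kit.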

[2] = test system: H460 cells with wild type p53; experiment: Caspase-Glo 3/7 assay in H460 cells; type: cell-based, human; conditions: 20 μM, 24 h
Summary of the method: as §1

Structure (SMILES): CC(C)(C)C[C@H]1N[C@@H](C(=O)NCCN2CCOCC2)[C@H](c2cccc(Cl)c2F)[C@@]12C(=O)Nc1cc(Cl)ccc12 [MI-63]
- effect on caspase 3/7 activity [1]: no effect
- induction of caspase 3/7 activity [2]: ~5 fold
